Test results as given in ChEMBL document CHEMBL4004805, “Tacrine-resveratrol fused hybrids as multi-target-directed ligands against Alzheimer's disease” (Eur J Med Chem, 2017).
Active and inactive are the calls of the source. The rule behind the calls is not given here.

What was measured:
[1] = target: Amyloid-beta precursor protein (Homo sapiens) (UniProt P05067); test: Inhibition of amyloid beta 42 (unknown origin) self aggregation at 50 uM by ThT-based fluorometric method relative to control
Chain of Amyloid-beta precursor protein (Homo sapiens) (P05067 whole entry): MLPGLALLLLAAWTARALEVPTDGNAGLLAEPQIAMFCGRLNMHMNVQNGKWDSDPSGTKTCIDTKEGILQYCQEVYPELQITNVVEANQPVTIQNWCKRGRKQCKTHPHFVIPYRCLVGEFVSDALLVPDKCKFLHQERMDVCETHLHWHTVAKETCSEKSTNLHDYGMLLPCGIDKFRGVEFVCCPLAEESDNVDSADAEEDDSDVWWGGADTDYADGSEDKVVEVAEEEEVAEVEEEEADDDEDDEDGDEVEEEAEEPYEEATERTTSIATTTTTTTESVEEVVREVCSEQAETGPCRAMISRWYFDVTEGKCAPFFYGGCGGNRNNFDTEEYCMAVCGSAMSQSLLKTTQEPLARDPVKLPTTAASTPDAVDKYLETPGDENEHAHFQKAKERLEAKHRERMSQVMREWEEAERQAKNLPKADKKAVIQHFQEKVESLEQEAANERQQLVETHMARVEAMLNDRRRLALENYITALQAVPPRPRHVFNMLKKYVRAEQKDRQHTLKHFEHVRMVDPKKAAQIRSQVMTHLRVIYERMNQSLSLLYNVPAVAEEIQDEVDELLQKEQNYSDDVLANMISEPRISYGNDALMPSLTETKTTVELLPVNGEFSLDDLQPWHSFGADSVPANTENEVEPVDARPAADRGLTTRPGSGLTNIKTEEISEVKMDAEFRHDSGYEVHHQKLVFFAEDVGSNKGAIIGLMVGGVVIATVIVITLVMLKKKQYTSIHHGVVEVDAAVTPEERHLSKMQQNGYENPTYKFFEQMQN
Summary of the method: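 Pretreated Aβ42 (50 µM final) was incubated at 30 °C in 10 mM phosphate buffer pH 8.0 with 10 mM NaCl, with or without inhibitor (50 µM). Samples were then diluted in 50 mM glycine-NaOH pH 8.5 containing 1.5 µM ThT. Fluorescence (ex 446/em 490 nm) was scanned for 300 s, plateau values averaged minus ThT background, giving % inhibition.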

Acetylcholinesterase [2] = target: T1, Acetylcholinesterase (Homo sapiens, UniProt P22303); test: Inhibition of acetylcholinesterase isolated from human red blood cells at 10 uM using acetylthiocholine as substrate preincubated for 5 mins followed by substrate addition measured every 2 mins by Ellman's method
T1 sequence (P22303 whole entry): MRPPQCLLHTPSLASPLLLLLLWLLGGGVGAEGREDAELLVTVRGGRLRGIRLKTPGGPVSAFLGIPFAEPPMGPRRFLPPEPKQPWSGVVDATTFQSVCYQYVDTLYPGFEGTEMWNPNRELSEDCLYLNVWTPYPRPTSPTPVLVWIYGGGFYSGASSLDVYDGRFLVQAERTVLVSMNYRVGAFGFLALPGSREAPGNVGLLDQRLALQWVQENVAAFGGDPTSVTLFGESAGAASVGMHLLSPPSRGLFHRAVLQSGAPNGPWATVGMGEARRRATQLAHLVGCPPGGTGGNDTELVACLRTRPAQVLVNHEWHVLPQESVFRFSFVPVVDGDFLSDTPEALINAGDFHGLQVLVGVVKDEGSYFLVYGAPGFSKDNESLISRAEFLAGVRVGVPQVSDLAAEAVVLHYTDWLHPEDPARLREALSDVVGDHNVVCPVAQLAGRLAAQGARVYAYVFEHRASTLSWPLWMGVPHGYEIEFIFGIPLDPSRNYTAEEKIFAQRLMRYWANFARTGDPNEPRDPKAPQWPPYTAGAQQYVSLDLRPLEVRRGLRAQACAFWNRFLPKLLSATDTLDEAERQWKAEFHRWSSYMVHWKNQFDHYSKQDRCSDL
Summary of the method: (§1)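 Buffer was 0.1 M potassium phosphate, pH 7.4, with DTNB and enzyme (10 µL of 2.0 units/mL stock) in a 100 µL mix. Substrate was iodide salt (20 µL of 0.01 M). Inhibitor range 10-3–10-9 M. Absorbance rise read at 412 nm, 37 °C. Each concentration run in triplicate. IC50 is the concentration giving 50% loss of activity. Screening done at 10 µM before IC50 work.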

[3] = target: Cholinesterase (Homo sapiens) (UniProt P06276); test: Inhibition of butyrylcholinesterase isolated from human plasma at 10 uM using butyrylthiocholine as substrate preincubated for 5 mins followed by substrate addition measured every 2 mins by Ellman's method; summary of the method: as §1
Chain of Cholinesterase (Homo sapiens) (P06276 whole entry): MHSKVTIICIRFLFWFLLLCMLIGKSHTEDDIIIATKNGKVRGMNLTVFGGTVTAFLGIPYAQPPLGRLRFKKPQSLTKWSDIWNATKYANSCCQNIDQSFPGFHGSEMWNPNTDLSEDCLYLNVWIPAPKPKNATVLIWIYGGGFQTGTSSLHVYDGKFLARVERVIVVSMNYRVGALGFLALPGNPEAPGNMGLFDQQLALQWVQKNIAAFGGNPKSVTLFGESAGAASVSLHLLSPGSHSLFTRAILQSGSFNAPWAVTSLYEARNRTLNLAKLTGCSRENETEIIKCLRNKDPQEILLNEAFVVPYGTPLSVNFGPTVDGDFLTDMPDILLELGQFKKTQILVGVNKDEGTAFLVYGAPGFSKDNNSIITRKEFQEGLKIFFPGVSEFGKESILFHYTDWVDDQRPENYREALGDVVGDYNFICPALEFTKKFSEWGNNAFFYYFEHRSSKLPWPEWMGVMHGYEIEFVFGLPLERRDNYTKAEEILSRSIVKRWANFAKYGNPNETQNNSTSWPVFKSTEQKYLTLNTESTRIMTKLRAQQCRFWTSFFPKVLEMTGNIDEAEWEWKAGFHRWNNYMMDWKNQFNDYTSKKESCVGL

[4] = Neurotoxicity against Wistar rat primary cerebellar granule neurons assessed as decrease in cell survival at 5 uM after 24 hrs by MTT assay; assay type: toxicity, cell-based; conditions: primary cerebellar granule neuron
Summary of the method: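 Cerebellar granule neurons came from 7-day-old Wistar rat pups, plated on poly-L-lysine in BME with 10% FBS and 25 mM KCl. Cytosine arabinoside (10 µmol/L) was added at 16 h. At 7 DIV, cells were moved to serum-free medium and exposed to 0–50 µM compound for 24 h. Survival was read by MTT at 570 nm as % of control; mean ± SE, four experiments at least in quadruplicate.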

[5] = Hepatotoxicity against human HepG2 cells assessed as cell viability at 5 to 50 uM after 24 hrs by MTT assay relative to control; assay type: toxicity, cell-based; conditions: read-out: Activity
Summary of the method: (§2)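 HepG2 cells in high-glucose DMEM with 10% FBS were seeded at 8 x 10^3 cells/well, then exposed to 0–50 µM compound for 24 h in serum-free medium. MTT (0.1 mg/mL) was added for 20 min at 37 °C in the dark, formazan dissolved in Tris-HCl/5% Triton X-100, absorbance read at 570 nm. Viability as % of control; mean ± SE, four experiments at least in quadruplicate.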

[6] = Neurotoxicity against Wistar rat primary cerebellar granule neurons assessed as decrease in cell survival at 25 to 50 uM after 24 hrs by MTT assay; assay type: toxicity, cell-based; conditions: primary cerebellar granule neuron
HepG2 = test: Hepatotoxicity against human HepG2 cells assessed as decrease in cell viability at 5 to 50 uM after 24 hrs by MTT assay; assay type: toxicity, cell-based; conditions: hepg2, 24 h; summary of the method: as §2
Acetylcholinesterase [7] = target: T1, Acetylcholinesterase; test: Inhibition of acetylcholinesterase isolated from human red blood cells using acetylthiocholine as substrate preincubated for 5 mins followed by substrate addition measured every 2 mins by Ellman's method; summary of the method: as §1
[8] = Antioxidant activity of the compound assessed as DPPH radical scavenging activity after 30 mins; assay type: functional
Summary of the method: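 DPPH (0.2 mM solution) was mixed 1:1 in methanol with compound (10-3–10-6 M). After 30 min at laboratory temperature, absorbance was read at 517 nm. Triplicates per concentration; EC50 is the concentration giving a 50% decrease in DPPH activity.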

Acetylcholinesterase [9] = target: Acetylcholinesterase (Electrophorus electricus, UniProt O42275); test: Displacement of propidium iodide from electric eel AChE by spectrofluorometric method
Chain of Acetylcholinesterase (Electrophorus electricus, UniProt O42275) (O42275 whole entry): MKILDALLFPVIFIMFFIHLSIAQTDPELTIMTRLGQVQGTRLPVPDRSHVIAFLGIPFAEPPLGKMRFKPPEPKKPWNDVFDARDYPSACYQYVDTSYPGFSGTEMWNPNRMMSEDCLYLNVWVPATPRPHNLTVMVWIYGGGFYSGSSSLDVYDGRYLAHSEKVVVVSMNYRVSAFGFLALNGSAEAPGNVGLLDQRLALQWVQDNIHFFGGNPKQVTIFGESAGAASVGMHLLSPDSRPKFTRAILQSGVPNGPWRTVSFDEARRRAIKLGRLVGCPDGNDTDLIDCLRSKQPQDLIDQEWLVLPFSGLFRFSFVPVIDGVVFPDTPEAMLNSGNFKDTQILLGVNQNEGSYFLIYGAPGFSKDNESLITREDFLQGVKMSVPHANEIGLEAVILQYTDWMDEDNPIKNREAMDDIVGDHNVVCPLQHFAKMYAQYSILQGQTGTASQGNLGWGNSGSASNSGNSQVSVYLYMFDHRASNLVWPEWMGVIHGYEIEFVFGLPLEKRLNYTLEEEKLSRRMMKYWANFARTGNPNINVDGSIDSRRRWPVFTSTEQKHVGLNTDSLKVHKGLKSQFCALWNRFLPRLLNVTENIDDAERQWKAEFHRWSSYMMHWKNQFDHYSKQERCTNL
Summary of the method: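 Back-titration of a preformed EeAChE (2 µM)–propidium iodide (8 µM) complex in 1.0 mM Tris-HCl pH 8.0, with inhibitor added stepwise (final 8–56 µM; methanol stock). Fluorescence read at 635 nm, excitation 535 nm. Blanks were run for propidium alone, inhibitor plus propidium, and enzyme alone. KD derived by the Taylor–Lappi treatment, taking propidium KD = 0.7 µM.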

[10] = target: Cholinesterase (Homo sapiens) (UniProt P06276); test: Inhibition of butyrylcholinesterase isolated from human plasma up to 100 uM using butyrylthiocholine as substrate preincubated for 5 mins followed by substrate addition measured every 2 mins by Ellman's method; summary of the method: as §1
[11] = Neurotoxicity against Wistar rat primary cerebellar granule neurons assessed as decrease in cell survival at 5 to 50 uM after 24 hrs by MTT assay; assay type: toxicity, cell-based; conditions: primary cerebellar granule neuron
Astrocyte [12] = test: Antineuroinflammatory activity against LPS-induced Wistar rat primary astrocytes assessed as decrease in nitrite production after 24 hrs by Griess method; assay type: functional, cell-based
Summary of the method: (§3)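 Microglia (shaken off) and astrocytes (trypsinized remainder) came from newborn Wistar rat cortical mixed glia grown 10–13 days. Cells were co-treated 24 h with LPS and compound (10–50 µM). Nitrite in the medium was measured by Griess reaction (sulfanilamide 5 mM, NEDA 40 mM) against a NaNO2 standard curve. Mean ± SE of 3 experiments, each at least in quadruplicate.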

Microglia [13] = test: Antineuroinflammatory activity against LPS-induced Wistar rat primary microglia cells assessed as decrease in nitrite production after 24 hrs by Griess method; assay type: functional, cell-based; summary of the method: as §3
Astrocyte [14] = test: Immunomodulatory activity in LPS-induced Wistar rat primary astrocytes assessed as decrease in iNOS expression at 10 to 50 uM after 24 hrs by Western blot method; assay type: functional, cell-based
Summary of the method: (§4)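 Rat primary microglia or astrocytes were exposed 24 h to LPS with compound (0–50 µM), then lysed; protein was measured by Lowry. Immunoblots used anti-iNOS, anti-TREM2 or anti-MRC1 with GAPDH as loading control, read by ECL and densitometry. Values are % of LPS alone; mean ± SE of 3 experiments.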

Microglia [15] = test: Immunomodulatory activity in LPS-induced Wistar rat primary microglia cells assessed as decrease in iNOS expression at 10 to 50 uM after 24 hrs by Western blot method; assay type: functional, cell-based; summary of the method: as §4
Primary glial cell [16] = test: Immunomodulatory activity in LPS-induced Wistar rat primary glial cells assessed as decrease in MRC1 expression at 10 to 50 uM after 24 hrs by Western blot method; assay type: functional, cell-based; summary of the method: as §4
Primary glial cell [17] = test: Immunomodulatory activity in LPS-induced Wistar rat primary glial cells assessed as decrease in TREME2 expression after 24 hrs by Western blot method; assay type: functional, cell-based; summary of the method: as §4
Primary glial cell [18] = test: Immunomodulatory activity in LPS-induced Wistar rat primary glial cells assessed as decrease in TREME2 mRNA expression after 24 hrs; assay type: functional, cell-based
Primary glial cell [19] = test: Immunomodulatory activity in LPS-induced Wistar rat primary glial cells assessed as decrease in iNOS mRNA expression after 24 hrs; assay type: functional, cell-based

Row | SMILES | inhibition [1] [%] | inhibition (Acetylcholinesterase [2]) | inhibition [3] | Activity [4] | Activity (HepG2) | IC50 (Acetylcholinesterase [7]) [µM] | EC50 [8] [µM] | also measured
1 | COc1ccc2nc3c(c(N)c2c1)CCCC3 | < 5 |  |  |  |  |  |  | 
2 | COc1cc(/C=C/c2ccc(Nc3c4c(nc5cc(Cl)ccc35)CCCC4)cc2)cc(OC)c1 | 21.6 | inactive | inactive | Toxic |  |  |  | viability at 24 h, up to 50 µM [5]: 70%
3 | COc1cc(/C=C/c2ccc(Nc3c4c(nc5ccccc35)CCCC4)cc2)cc(OC)c1 |  | inactive | inactive |  | Toxic |  |  | Activity [6]: Toxic
4 | COc1cc(CCc2ccc(Nc3c4c(nc5ccccc35)CCCC4)cc2)cc(OC)c1 |  |  | inactive | Toxic | Toxic | 14.2 |  | 
5 | Oc1cc(O)cc(CCc2ccc(Nc3c4c(nc5cc(Cl)ccc35)CCCC4)cc2)c1 | 37.3 |  | inactive |  | Toxic | 1.3 | > 5000 | Activity [6]: Toxic
6 | COc1cc(CCc2ccc(Nc3c4c(nc5ccc(OC)cc35)CCCC4)cc2)cc(OC)c1 |  | inactive | inactive | Toxic | Toxic |  |  | 
7 | COc1cc(CCc2ccc(Nc3c4c(nc5cc(Cl)ccc35)CCCC4)cc2)cc(OC)c1 | 17.6 |  | inactive | Toxic | Toxic | 0.8 | 155 | Kd (Acetylcholinesterase [9]): 7.31 µM
8 | Oc1ccc(/C=C/c2cc(O)cc(O)c2)cc1 [RESVERATROL] | 30 | inactive |  |  | Non-Toxic |  | 25.6 | inhibition [10]: inactive
9 | Cc1c(C)c2c(c(C)c1O)CCC(C)(C(=O)O)O2 (stereo unspecified) [TROLOX] |  |  |  |  |  |  | 16.2 | 
10 | COc1cc(/C=C/c2ccc(Nc3c4c(nc5ccc(OC)cc35)CCCC4)cc2)cc(OC)c1 |  | inactive | inactive | Toxic | Toxic |  |  | 
11 | CC(=O)N[C@@H](CS)C(=O)O [ACETYLCYSTEINE] |  |  |  |  |  |  | 28 | 
12 | Oc1cc(O)cc(/C=C/c2ccc(Nc3c4c(nc5cc(Cl)ccc35)CCCC4)cc2)c1 | 31.2 |  | inactive |  | Toxic | 8.8 | > 5000 | Activity [11]: Non-Toxic; Activity (Astrocyte [12]): Dose-dependent effect; Activity (Microglia [13]): Dose-dependent effect; Activity (Astrocyte [14]): Active; Activity (Microglia [15]): Active; Activity (Primary glial cell [16]): Active; Activity (Primary glial cell [17]): Dose-dependent effect; Activity (Primary glial cell [18]): Active; Activity (Primary glial cell [19]): Active
